In ChEMBL document CHEMBL4118104, “Design, Synthesis, and Evaluation of Orally Bioavailable Quinoline-Indole Derivatives as Innovative Multitarget-Directed Ligands: Promotion of Cell Proliferation in the Adult Murine Hippocampus for the Treatment of Alzheimer's Disease” (J Med Chem, 2018):

Tests used:
Type in all cases: ADME, organism-based
[1] = Initial plasma concentration in Sprague-Dawley rat at 5 mg/kg, iv administered as single dose by LC-MS/MS analysis
[2] = AUC (0 to t) in Sprague-Dawley rat at 5 mg/kg, iv administered as single dose by LC-MS/MS analysis; conditions: in vivo
Outline: (§1)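 SD rats given 5 mg/kg intravenously, n = 3; pharmacokinetic parameters derived from plasma concentrations.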

[3] = AUC (0 to infinity) in Sprague-Dawley rat at 5 mg/kg, iv administered as single dose by LC-MS/MS analysis; parameters: dose 5 mg/kg, time infinity, route intravenous; conditions: in vivo; outline: as §1
[4] = Clearance in Sprague-Dawley rat at 5 mg/kg, iv administered as single dose by LC-MS/MS analysis; conditions: in vivo; outline: as §1
[5] = MRT (0 to t) in Sprague-Dawley rat at 5 mg/kg, iv administered as single dose by LC-MS/MS analysis; conditions: in vivo
[6] = MRT (0 to infinity) in Sprague-Dawley rat at 5 mg/kg, iv administered as single dose by LC-MS/MS analysis; conditions: in vivo
[7] = Half life in Sprague-Dawley rat at 30 mg/kg, po by LC-MS/MS analysis; conditions: in vivo
[8] = MRT (0 to t) in Sprague-Dawley rat at 30 mg/kg, po by LC-MS/MS analysis; conditions: in vivo
Outline: (§2)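 SD rats given a single oral gavage dose of 30 mg/kg, n = 3; plasma levels by LC-MS/MS; bioavailability computed against the 5 mg/kg intravenous arm.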

[9] = MRT (0 to infinity) in Sprague-Dawley rat at 30 mg/kg, po by LC-MS/MS analysis; conditions: in vivo; outline: as §2
[10] = Oral bioavailability in Sprague-Dawley rat at 30 mg/kg by LC-MS/MS analysis; conditions: in vivo; outline: as §2

Cl.Oc1ccc2[nH]c(-c3ccc4c(Cl)cc(Cl)c(O)c4n3)cc2c1
C0 [1]: 4930 ng/mL | AUC(0-t) [2]: 2110 ng·h/mL | AUC(0-inf) [3]: 2120 ng·h/mL | clearance [4]: 39.3 mL/min/kg | MRT last [5]: 0.38 h | MRT inf [6]: 0.41 h | half-life [7]: 3.58 h | MRT last [8]: 2.53 h | MRT inf [9]: 4.88 h | bioavailability [10]: 14.1%
